pIC50: −log10 of the molar value. Calls of active or inactive are those of the source. The calls are words filed in the database; no cut-off is given here.

Assay [1] has as its target T1, Neutral cholesterol ester hydrolase 1 (Mus musculus) (UniProt Q8BLF1).
T1 sequence (whole entry): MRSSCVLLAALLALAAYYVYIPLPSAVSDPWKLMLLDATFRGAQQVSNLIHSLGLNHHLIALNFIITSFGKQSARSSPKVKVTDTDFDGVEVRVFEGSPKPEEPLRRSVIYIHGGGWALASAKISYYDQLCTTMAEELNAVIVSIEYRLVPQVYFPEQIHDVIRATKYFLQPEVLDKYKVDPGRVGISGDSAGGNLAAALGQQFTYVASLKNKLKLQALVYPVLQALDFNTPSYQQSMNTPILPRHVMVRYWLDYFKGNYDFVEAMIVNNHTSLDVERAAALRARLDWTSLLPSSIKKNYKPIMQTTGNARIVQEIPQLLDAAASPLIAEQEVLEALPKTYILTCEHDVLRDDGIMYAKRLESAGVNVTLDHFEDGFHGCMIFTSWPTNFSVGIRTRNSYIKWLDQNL
Briefly: Inhibition of KIAA1363 in mouse brain at 0.01 to 100 uM treated for 30 mins by SDS-PAGE using rhodamine-tagged FP probe. It counts as tissue-based. The gist of the method: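 Mouse brain membrane proteome preincubated with inhibitor across 0.01-100 μM for 30 min. A rhodamine-tagged fluorophosphonate probe (FP-Rh) was then added for 60 min. Samples were resolved by SDS-PAGE, and probe labeling of each hydrolase band was read by in-gel fluorescence scanning.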

The target of assay [2] is Platelet-activating factor acetylhydrolase (Homo sapiens, UniProt Q13093). The assay can be described thus: Inhibition of recombinant PLA2g7 transfected in HEK293T cells by SDS-PAGE using rhodamine-tagged FP probe. It counts as cell-based, HEK-293T. The gist of the method: (§1)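 HEK293T cells were transfected with cDNA for the target hydrolase. The transfected proteome was treated with inhibitor across 0.01-100 μM, then labeled with rhodamine-tagged fluorophosphonate probe (FP-Rh). Loss of probe labeling was read to give IC50. Values are means ± standard errors of three independent experiments.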
Platelet-activating factor acetylhydrolase, sequence (Q13093 whole entry): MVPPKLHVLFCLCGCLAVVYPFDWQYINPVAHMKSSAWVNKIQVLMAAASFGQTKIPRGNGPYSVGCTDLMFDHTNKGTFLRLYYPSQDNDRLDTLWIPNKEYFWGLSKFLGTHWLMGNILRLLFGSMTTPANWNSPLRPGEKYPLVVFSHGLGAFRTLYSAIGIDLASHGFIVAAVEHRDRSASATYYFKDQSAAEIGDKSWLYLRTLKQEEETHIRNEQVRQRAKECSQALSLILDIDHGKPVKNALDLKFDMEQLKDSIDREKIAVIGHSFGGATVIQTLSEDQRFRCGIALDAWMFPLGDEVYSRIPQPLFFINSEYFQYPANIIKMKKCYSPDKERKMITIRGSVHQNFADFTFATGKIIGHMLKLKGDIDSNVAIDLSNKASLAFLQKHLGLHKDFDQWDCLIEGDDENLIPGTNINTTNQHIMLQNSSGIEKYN

In assay [3] the target is T2, Phosphatidylserine lipase ABHD16A (Mus musculus) (UniProt Q9Z1Q2).
T2 sequence (whole entry): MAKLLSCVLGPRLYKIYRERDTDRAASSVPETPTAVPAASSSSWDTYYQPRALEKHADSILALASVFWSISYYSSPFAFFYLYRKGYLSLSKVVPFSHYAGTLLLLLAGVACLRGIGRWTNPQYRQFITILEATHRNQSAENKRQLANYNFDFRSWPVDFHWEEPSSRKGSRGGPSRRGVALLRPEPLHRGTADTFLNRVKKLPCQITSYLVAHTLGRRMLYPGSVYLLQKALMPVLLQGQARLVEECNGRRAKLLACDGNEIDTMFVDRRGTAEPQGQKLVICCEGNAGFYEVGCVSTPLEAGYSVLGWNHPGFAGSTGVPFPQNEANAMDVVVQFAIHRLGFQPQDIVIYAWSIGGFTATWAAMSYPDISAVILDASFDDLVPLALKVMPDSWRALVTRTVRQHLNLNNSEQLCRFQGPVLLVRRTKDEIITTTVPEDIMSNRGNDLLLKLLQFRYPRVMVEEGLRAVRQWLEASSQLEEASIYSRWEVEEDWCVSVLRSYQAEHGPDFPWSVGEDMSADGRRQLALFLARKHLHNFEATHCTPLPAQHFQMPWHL
To be noted: Brain, 5 uM.

The target of assay [4] is Lysophosphatidylserine lipase ABHD12 (Homo sapiens, UniProt Q8N2K0). The assay can be described thus: Inhibition of recombinant ABHD12 transfected in HEK293T cells by SDS-PAGE using rhodamine-tagged FP probe. The assay is classed as cell-based, HEK-293T. A digest of the protocol: as §1
Lysophosphatidylserine lipase ABHD12, sequence (Q8N2K0 whole entry): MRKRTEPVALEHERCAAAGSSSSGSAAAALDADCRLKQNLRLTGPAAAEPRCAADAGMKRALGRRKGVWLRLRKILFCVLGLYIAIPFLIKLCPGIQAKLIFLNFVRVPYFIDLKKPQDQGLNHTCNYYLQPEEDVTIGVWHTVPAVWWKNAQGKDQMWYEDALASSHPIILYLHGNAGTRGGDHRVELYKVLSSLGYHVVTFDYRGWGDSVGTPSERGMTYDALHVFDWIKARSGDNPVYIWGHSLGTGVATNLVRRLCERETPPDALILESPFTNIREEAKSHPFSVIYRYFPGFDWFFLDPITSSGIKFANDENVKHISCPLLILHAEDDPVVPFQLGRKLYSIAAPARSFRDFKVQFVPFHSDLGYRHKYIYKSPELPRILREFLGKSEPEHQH
In assay [5] the target is Tripeptidyl-peptidase 2 (Mus musculus) (UniProt Q64514). To be noted: Brain, 5 uM.
Assay [6] has as its target Fatty-acid amide hydrolase 1 (Homo sapiens, UniProt O00519). Briefly: Inhibition of recombinant FAAH transfected in HEK293T cells by SDS-PAGE using rhodamine-tagged FP probe. The assay is classed as cell-based, HEK-293T. The gist of the method:
as §1

The target in assay [7] is Neutral cholesterol ester hydrolase 1 (Homo sapiens, UniProt Q6PIU2). The assay can be described thus: Inhibition of recombinant KIAA1363 transfected in HEK293T cells by SDS-PAGE using rhodamine-tagged FP probe. The assay is classed as cell-based, HEK-293T. The gist of the method: as §1
Neutral cholesterol ester hydrolase 1, sequence (Q6PIU2 whole entry): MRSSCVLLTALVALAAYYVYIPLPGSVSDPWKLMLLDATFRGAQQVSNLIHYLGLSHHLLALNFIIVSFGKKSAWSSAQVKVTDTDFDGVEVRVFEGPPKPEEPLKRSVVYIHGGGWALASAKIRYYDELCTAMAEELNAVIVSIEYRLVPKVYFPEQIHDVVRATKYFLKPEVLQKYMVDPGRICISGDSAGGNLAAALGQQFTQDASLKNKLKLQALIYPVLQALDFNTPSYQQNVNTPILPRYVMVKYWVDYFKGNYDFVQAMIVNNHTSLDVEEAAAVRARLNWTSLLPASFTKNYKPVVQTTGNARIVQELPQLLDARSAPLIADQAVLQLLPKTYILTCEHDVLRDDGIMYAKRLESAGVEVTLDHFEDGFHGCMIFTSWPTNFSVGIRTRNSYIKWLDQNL
Assay [8] addresses T2, Phosphatidylserine lipase ABHD16A (Mus musculus). Briefly: Inhibition of BAT5 in mouse brain assessed as reduction in spectral count at 50 uM treated for 30 mins by ABPP-MudPIT assay relative to control. The assay is classed as tissue-based. A digest of the protocol:
(§2)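 Mouse brain proteome was treated with inhibitor at the stated single concentration, or DMSO as control, for 30 min. FP-biotin (5 μM) was then added for 120 min, followed by avidin enrichment and LC-MS (ABPP-MudPIT). Runs were in triplicate. Only hydrolases with >15 average spectral counts in control were quantified. Blockade is the percent reduction in average spectral counts versus DMSO; >60% defined a target.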

Assay [9] has as its target Diacylglycerol lipase-beta (Homo sapiens, UniProt Q8NCG7). Briefly: Inhibition of human recombinant DAGLbeta overexpressed in african green monkey COS7 cells. The assay is classed as cell-based, COS-7.
In assay [10] the target is Acetylcholinesterase (Mus musculus) (UniProt P21836). The assay can be described thus: Inhibition of AChE in mouse brain by LC-MS analysis. The assay is classed as tissue-based.
Acetylcholinesterase (Mus musculus), sequence (P21836 whole entry): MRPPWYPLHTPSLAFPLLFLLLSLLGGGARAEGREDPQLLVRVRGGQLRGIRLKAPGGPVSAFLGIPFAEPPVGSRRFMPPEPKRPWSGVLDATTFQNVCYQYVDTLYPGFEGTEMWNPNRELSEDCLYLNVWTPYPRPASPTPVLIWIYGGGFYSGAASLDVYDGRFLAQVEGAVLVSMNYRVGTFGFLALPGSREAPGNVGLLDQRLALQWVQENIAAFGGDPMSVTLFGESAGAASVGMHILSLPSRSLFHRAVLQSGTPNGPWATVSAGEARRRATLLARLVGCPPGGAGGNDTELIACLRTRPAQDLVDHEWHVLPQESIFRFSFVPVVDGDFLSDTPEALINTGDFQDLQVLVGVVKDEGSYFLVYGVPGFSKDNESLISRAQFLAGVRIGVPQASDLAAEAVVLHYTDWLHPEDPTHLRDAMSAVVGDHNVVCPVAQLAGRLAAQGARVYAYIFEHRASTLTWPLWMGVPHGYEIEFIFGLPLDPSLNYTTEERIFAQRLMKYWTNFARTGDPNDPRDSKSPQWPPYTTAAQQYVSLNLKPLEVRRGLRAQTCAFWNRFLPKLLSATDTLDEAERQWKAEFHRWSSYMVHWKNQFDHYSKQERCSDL
For assay [11] the target is unchanged. Briefly: Inhibition of AChE in mouse brain assessed as reduction in spectral count at 5 uM treated for 30 mins by ABPP-MudPIT assay relative to control. It counts as tissue-based. A digest of the protocol:
as §2

The target of assay [12] is Diacylglycerol lipase-alpha (Homo sapiens, UniProt Q9Y4D2). Briefly: Inhibition of human recombinant DAGLalpha overexpressed in african green monkey COS7 cells. The assay is classed as cell-based, COS-7.
Diacylglycerol lipase-alpha, sequence (Q9Y4D2 whole entry): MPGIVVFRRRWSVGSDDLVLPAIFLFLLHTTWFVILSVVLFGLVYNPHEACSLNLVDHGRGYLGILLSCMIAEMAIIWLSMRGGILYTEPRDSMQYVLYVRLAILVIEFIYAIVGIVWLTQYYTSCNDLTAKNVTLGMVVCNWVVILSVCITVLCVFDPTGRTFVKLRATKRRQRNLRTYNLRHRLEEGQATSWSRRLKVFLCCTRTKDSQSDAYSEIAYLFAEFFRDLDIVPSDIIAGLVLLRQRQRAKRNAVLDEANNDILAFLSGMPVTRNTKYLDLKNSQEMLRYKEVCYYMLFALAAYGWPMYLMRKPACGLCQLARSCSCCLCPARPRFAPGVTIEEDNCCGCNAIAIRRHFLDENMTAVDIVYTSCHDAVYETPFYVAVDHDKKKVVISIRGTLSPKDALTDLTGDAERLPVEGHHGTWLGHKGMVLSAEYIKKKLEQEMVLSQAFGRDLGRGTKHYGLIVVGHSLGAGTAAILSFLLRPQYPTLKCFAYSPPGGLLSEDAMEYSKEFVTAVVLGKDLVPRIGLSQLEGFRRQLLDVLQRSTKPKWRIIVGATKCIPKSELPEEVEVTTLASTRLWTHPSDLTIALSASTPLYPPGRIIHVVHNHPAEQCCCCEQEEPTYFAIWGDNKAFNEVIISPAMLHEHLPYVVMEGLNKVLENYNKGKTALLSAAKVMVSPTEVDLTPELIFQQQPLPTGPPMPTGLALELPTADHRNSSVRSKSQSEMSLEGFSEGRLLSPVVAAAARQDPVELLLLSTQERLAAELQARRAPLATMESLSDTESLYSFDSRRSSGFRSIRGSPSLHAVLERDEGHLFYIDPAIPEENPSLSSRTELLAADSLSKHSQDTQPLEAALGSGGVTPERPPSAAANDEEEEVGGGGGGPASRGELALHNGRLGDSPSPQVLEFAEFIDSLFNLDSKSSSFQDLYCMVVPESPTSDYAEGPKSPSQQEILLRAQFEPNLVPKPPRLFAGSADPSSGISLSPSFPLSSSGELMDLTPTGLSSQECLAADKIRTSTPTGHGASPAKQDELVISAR
Assay [13] concerns the target T3, Platelet-activating factor acetylhydrolase (Mus musculus) (UniProt Q60963).
T3 sequence (whole entry): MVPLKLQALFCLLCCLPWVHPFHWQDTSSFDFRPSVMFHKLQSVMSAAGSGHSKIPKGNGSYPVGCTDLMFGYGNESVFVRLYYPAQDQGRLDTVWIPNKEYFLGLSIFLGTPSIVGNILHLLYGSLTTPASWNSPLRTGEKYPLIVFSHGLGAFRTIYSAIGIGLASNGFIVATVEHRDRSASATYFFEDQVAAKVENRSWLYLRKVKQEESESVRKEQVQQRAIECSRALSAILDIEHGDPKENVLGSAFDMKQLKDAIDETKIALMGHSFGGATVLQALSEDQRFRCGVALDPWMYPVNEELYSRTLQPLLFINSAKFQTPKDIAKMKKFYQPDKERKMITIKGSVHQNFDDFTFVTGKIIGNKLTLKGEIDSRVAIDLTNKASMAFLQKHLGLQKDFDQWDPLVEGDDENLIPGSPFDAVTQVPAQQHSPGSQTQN
Briefly: Inhibition of PLA2g7 in mouse brain by LC-MS analysis. It counts as tissue-based.

Assay [14] deals with T3, Platelet-activating factor acetylhydrolase (Mus musculus). The assay can be described thus: Inhibition of PLA2g7 in mouse brain assessed as reduction in spectral count at 5 uM treated for 30 mins by ABPP-MudPIT assay relative to control. It counts as tissue-based. A digest of the protocol:
as §2

Assay [15] deals with Hormone-sensitive lipase (Mus musculus) (UniProt P54310). The assay can be described thus: Inhibition of HSL in mouse brain assessed as reduction in spectral count at 50 uM treated for 30 mins by ABPP-MudPIT assay relative to control. The assay is classed as tissue-based. The gist of the method: as §2
Hormone-sensitive lipase (Mus musculus), sequence (P54310 whole entry): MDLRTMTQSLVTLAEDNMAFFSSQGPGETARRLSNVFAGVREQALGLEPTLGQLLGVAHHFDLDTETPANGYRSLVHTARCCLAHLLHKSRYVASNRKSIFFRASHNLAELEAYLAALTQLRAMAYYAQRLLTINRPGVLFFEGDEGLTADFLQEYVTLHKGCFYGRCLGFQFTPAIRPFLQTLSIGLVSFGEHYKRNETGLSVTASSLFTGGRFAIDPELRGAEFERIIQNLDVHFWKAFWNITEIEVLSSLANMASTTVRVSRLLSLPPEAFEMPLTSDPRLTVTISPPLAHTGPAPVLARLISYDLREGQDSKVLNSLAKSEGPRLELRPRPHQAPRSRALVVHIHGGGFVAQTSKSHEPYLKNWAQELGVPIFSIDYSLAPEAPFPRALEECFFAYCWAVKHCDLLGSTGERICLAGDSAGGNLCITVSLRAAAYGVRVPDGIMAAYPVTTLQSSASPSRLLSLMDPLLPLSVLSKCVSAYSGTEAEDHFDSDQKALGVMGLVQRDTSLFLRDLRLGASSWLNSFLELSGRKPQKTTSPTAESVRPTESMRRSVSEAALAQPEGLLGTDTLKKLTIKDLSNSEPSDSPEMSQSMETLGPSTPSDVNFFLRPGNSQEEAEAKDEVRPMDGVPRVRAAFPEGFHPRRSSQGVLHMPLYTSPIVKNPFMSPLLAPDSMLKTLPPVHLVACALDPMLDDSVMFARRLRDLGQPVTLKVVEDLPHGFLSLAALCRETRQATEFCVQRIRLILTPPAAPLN

Fatty-acid amide hydrolase 1, sequence (O00519 whole entry): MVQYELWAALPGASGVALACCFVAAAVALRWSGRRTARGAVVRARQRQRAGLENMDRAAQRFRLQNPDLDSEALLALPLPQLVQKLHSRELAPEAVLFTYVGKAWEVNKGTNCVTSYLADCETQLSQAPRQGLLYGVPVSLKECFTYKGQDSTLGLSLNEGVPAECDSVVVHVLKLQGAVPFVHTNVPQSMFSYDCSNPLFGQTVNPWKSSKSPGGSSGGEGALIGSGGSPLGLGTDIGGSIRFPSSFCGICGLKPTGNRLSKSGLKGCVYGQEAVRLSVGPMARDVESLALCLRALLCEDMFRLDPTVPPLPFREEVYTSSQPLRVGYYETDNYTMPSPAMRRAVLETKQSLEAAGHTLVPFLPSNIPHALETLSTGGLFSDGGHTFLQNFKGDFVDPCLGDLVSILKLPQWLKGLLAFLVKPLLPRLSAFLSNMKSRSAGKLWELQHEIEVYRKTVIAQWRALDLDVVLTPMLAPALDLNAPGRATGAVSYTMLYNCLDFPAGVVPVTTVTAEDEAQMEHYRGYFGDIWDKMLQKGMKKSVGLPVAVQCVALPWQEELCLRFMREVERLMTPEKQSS
Diacylglycerol lipase-beta, sequence (Q8NCG7 whole entry): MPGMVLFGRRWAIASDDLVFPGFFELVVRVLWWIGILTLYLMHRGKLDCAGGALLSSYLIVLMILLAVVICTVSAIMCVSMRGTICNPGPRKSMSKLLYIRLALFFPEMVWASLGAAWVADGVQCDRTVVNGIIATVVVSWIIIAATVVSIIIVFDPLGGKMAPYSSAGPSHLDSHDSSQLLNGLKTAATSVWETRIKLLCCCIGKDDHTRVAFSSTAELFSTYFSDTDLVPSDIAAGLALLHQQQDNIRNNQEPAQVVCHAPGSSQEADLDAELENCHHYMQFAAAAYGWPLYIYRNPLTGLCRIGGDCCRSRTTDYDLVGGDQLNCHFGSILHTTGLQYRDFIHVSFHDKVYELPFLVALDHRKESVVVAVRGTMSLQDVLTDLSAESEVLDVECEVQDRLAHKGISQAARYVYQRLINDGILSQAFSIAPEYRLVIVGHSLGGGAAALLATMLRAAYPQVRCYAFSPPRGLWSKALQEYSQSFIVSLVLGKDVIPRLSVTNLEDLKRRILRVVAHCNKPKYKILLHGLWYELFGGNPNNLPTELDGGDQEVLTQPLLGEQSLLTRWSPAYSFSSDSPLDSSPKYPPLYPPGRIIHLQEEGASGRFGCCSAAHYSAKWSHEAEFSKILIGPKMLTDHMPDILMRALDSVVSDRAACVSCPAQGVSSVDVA

On to `CCCCCCCCCCC[C@@H](C[C@@H]1OC(=O)[C@H]1CCCCCC)OC(=O)[C@H](CC(C)C)NC=O` [ORLISTAT], for which, in assay [1], the outcome was Active. The pIC50 in assay [2] is 7.30; in [4] it was 7.10; in assay [6], < 4.00; in [7] it was < 4.00. In addition, the inhibition in assay [3] and in assay [5] was > 60% throughout.
Regarding `O=C(NCCCCCCNC(=O)ON=C1CCCCC1)ON=C1CCCCC1`, the result in [1], in assay [10] and in assay [13] was Active. Besides, the inhibition is > 60% in assay [8], > 60% in assay [11], > 60% in assay [14] and < 60% in [15]. Besides, the pIC50 in assay [2] is 4.96; in assay [9] it was 7.22; in assay [4] it was < 4.00; in assay [6], 4.15; in assay [12] it was 7.22; in [7], 5.00.

Source of the values: ChEMBL document CHEMBL1151781, “Selectivity of inhibitors of endocannabinoid biosynthesis evaluated by activity-based protein profiling” (Bioorg Med Chem Lett, 2008).
